Data reported in ChEMBL document CHEMBL4130630 (J Med Chem, 2018).

Assays:
[1] = target: T1, Sodium- and chloride-dependent GABA transporter 1 (Mus musculus, UniProt P31648); test: Inhibition of mouse GAT1 expressed in HEK293 cells assessed as reduction in [3H]GABA uptake preincubated for 25 mins followed by [3H]GABA addition measured after 4 mins by liquid scintillation counting analysis; type: cell-based
How it was run: (§1)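 HEK293 cells stably expressing the mouse GAT subtype (about 200000 cells) preincubated with compound for 25 min at 25 °C in the dark with shaking. Then 8 nM [3H]GABA plus 32 nM unlabeled GABA (final) added for 4 min. Stopped by filtration; filter radioactivity by scintillation counting. Photoisomerized 10 mM DMSO-d6 stocks (photostationary state, Z/E ratio by 1H NMR) diluted protected from light; non-irradiated stock tested in parallel.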

GABA transporter 4 = target: T2, GABA transporter 4 (Mus musculus, UniProt P31650); test: Inhibition of mouse GAT4 expressed in HEK293 cells assessed as reduction in [3H]GABA uptake preincubated for 25 mins followed by [3H]GABA addition measured after 4 mins by liquid scintillation counting analysis; type: cell-based; how it was run: as §1
T2 sequence (P31650 whole entry): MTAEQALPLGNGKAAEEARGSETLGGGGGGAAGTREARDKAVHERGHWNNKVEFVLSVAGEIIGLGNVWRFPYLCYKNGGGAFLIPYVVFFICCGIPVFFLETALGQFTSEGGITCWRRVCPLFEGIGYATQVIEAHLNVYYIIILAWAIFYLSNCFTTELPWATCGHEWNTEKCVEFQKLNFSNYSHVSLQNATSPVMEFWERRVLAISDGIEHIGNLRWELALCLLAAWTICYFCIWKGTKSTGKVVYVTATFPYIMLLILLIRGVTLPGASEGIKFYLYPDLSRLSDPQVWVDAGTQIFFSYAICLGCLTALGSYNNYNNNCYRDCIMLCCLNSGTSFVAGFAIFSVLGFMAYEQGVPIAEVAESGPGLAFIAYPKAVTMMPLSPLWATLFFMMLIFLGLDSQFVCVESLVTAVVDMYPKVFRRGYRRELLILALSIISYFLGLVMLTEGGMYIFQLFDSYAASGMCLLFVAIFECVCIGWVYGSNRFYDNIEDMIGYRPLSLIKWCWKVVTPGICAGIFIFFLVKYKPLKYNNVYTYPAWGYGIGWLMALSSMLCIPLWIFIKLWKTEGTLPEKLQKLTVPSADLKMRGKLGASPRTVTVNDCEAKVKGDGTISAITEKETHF

[2] = target: T1, Sodium- and chloride-dependent GABA transporter 1; test: Inhibition of mouse GAT1 expressed in HEK293 cells assessed as reduction in [3H]GABA uptake; type: cell-based
[3] = target: Sodium- and chloride-dependent GABA transporter 1 (Mus musculus) (UniProt P31648); test: Inhibition of GAT1 in C57BL/6N mouse dentate gyrus granule cells assessed as induction of tonic GABAA receptor-mediated current response by measuring shift in holding current amplitude at 10 uM by Whole cell voltage-clamp method
How it was run: (§2)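 Acute 350 μm coronal dorsal hippocampal slices from mice, recovered 30 min at 34 °C then ≥30 min at room temperature in carbogenated saline (pH 7.4). Superfused at room temperature with NBQX 5 μM, APV 50 μM, CGP 55845 5 μM. Granule cell whole-cell voltage clamp at −70 mV. Compound bath-applied; activated form made by 340 nm UV for 10 min on 10 mM stock just before addition; bicuculline methiodide 20 μM.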

[4] = Half life of thermal relaxation of compound in pH 7.4 DMSO-d6/phosphate-buffer using photoirradiated compound at 10 uM incubated in dark by UV/vis-spectroscopy; type: physicochemical; details: pH 7.4, 10 µM
[5] = target: T1, Sodium- and chloride-dependent GABA transporter 1; test: Inhibition of mouse GAT1 expressed in HEK293 cells assessed as reduction in [3H]GABA uptake preincubated cells with photoirradiated compound for 25 mins followed by [3H]GABA addition measured after 4 mins by liquid scintillation counting method; type: cell-based; how it was run: as §1
[6] = Half life of thermal relaxation of compound in pH 7.4 DMSO-d6/phosphate-buffer using photoirradiated compound at 25 uM incubated in dark by UV/vis-spectroscopy; type: physicochemical; details: pH 7.4, 25 µM
[7] = Half life of thermal relaxation of compound in pH 7.4 DMSO-d6/phosphate-buffer using photoirradiated compound at 20 uM incubated in dark by UV/vis-spectroscopy; type: physicochemical; details: pH 7.4, 20 µM
[8] = Half life of thermal relaxation of compound in pH 7.4 DMSO-d6/phosphate-buffer using photoirradiated compound at 50 uM incubated in dark by UV/vis-spectroscopy; type: physicochemical; details: pH 7.4, 50 µM
[9] = target: Sodium- and chloride-dependent GABA transporter 1 (Mus musculus) (UniProt P31648); test: Inhibition of GAT1 in C57BL/6N mouse dentate gyrus granule cells assessed as induction of tonic GABAA receptor-mediated current response by measuring shift in holding current amplitude using UV-activated compound at 10 uM by Whole cell voltage-clamp method; how it was run: as §2
[10] = tested on: betaine/GABA transporter BGT1, Slc6a12 (Mus musculus); test: Inhibition of mouse GAT2 expressed in HEK293 cells assessed as reduction in [3H]GABA uptake by measuring remaining [3H]GABA uptake levels preincubated cells with photoirradiated compound at 100 uM for 25 mins followed by [3H]GABA addition measured after 4 mins by liquid scintillation counting …
[11] = target: T3, GABA transporter 4 (Mus musculus) (UniProt P31650); test: Inhibition of mouse GAT4 expressed in HEK293 cells assessed as reduction in [3H]GABA uptake by measuring remaining [3H]GABA uptake levels preincubated cells with photoirradiated compound at 100 uM for 25 mins followed by [3H]GABA addition measured after 4 mins by liquid scintillation counting method relative to control; type: cell-based
T3 sequence (whole entry): T2 sequence (P31650 whole entry)

[12] = target: Sodium- and chloride-dependent GABA transporter 1 (Mus musculus) (UniProt P31648); test: Inhibition of GAT1 in C57BL/6N mouse dentate gyrus granule cells assessed as induction of tonic GABAA receptor-mediated current response by measuring shift in holding current amplitude using UV-activated compound at 10 uM in presence of GABAA receptor blocker bicuculline methiodide by Whole cell voltage-clamp method; how it was run: as §2
[13] = tested on: GABA transporter 2, Slc6a13 (Mus musculus); test: Inhibition of mouse GAT3 expressed in HEK293 cells assessed as reduction in [3H]GABA uptake by measuring remaining [3H]GABA uptake levels preincubated cells with photoirradiated compound at 100 uM for 25 mins followed by [3H]GABA addition measured after 4 mins by liquid scintillation counting …

SMILES | IC50 [1] [µM] | IC50 [5] [µM] | also measured
O=C(O)[C@@H]1CCCN(CCC#Cc2ccc(/N=N/c3ccccc3)cc2)C1 | 0.417 |  | IC50 (GABA transporter 4): 10 to 100 µM
O=C(O)C1CCCN(CC/C=C/c2cccc(/N=N/c3ccccc3)c2)C1 (stereo unspecified) | 38 |  | 
O=C(O)C1CCCN(CCC/C=C/c2cccc(/N=N/c3ccccc3)c2)C1 (stereo unspecified) | 38 |  | 
O=C(O)C1CCCN(CCC/C=C/c2ccc(/N=N/c3ccccc3)cc2)C1 (stereo unspecified) | 5.75 |  | 
O=C(O)C1CCCN(CCC#Cc2ccc(/N=N/c3ccccc3)cc2)C1 (stereo unspecified) | 0.646 |  | 
O=C(O)C1CCCN(CCC#Cc2cccc(/N=N/c3ccccc3)c2)C1 (stereo unspecified) | 32.4 |  | 
O=C(O)C1CCCN(CC/C=C/c2ccc(/N=N/c3cccc4ccccc34)cc2)C1 (stereo unspecified) | 8.71 |  | 
O=C(O)C1CCCN(CC/C=C/c2ccccc2-c2ccccc2)C1 (stereo unspecified) |  |  | IC50 [2]: 0.162 µM
O=C(O)[C@@H]1CCCN(CCC#Cc2cccc(/N=N/c3cccc4ccccc34)c2)C1 | 4.27 |  | IC50 (GABA transporter 4): 10 to 100 µM
O=C(O)C1CCCN(CCCC#Cc2cccc(/N=N/c3cccc4ccccc34)c2)C1 (stereo unspecified) | 12.3 |  | 
O=C(O)C1CCCN(CCC/C=C/c2cccc(/N=N/c3cccc4ccccc34)c2)C1 (stereo unspecified) | 19.5 |  | 
O=C(O)C1CCCN(CCCC#Cc2cccc(/N=N/c3ccccc3)c2)C1 (stereo unspecified) | 14.5 |  | 
O=C(O)C1CCCN(CCC/C=C/c2ccc(/N=N/c3cccc4ccccc34)cc2)C1 (stereo unspecified) | 6.46 |  | 
O=C(O)C1CCCN(CCCC#Cc2ccc(/N=N/c3cccc4ccccc34)cc2)C1 (stereo unspecified) | 3.02 |  | 
O=C(O)[C@@H]1CCCN(CCC#Cc2ccc(/N=N/c3cccc4ccccc34)cc2)C1 | 0.0977 |  | IC50 (GABA transporter 4): 10 to 100 µM
O=C(O)C1CCCN(CCC#Cc2cccc(/N=N/c3cccc4ccccc34)c2)C1 (stereo unspecified) | 6.46 |  | 
O=C(O)C1CCCN(CCC#Cc2ccccc2-c2ccccc2)C1 (stereo unspecified) |  |  | IC50 [2]: 0.1 µM
O=C(O)C1CCCN(CCCC#Cc2ccc(/N=N/c3ccccc3)cc2)C1 (stereo unspecified) | 7.59 |  | 
O=C(O)C1CCCN(CC/C=C/c2ccc(/N=N/c3ccccc3)cc2)C1 (stereo unspecified) | 10 |  | 
O=C(O)C1CCCN(CCC#Cc2ccc(/N=N/c3cccc4ccccc34)cc2)C1 (stereo unspecified) | 0.126 |  | 
O=C(O)[C@@H]1CCCN(CCC#Cc2cccc(/N=N/c3ccccc3)c2)C1 | 22.4 |  | Activity [3]: -0.22 pA; IC50 (GABA transporter 4): 10 to 100 µM

SMILES | IC50 [1] [µM] | IC50 [5] [µM] | also measured
O=C(O)C1CCCN(CC/C=C/c2cccc(/N=N/c3cccc4ccccc34)c2)C1 (stereo unspecified) | 12.3 |  | 
O=C(O)C1CCCN(CCCC#Cc2ccc(N=Nc3cccc4ccccc34)cc2)C1 (mixture of isomers) |  | 4.9 | t1/2 [4]: 4.3 h
O=C(O)C1CCCN(CCC#Cc2ccc(N=Nc3ccccc3)cc2)C1 (mixture of isomers) |  | 2.57 | t1/2 [6]: 115 h
O=C(O)C1CCCN(CCCC#Cc2cccc(N=Nc3ccccc3)c2)C1 (mixture of isomers) |  | 4.07 | t1/2 [7]: 360 h
O=C(O)C1CCCN(CCCC=Cc2ccc(N=Nc3ccccc3)cc2)C1 (mixture of isomers) |  | 23.4 | t1/2 [8]: 45.6 h
O=C(O)C1CCCN(CCC#Cc2cccc(N=Nc3cccc4ccccc34)c2)C1 (mixture of isomers) |  | 1.95 | t1/2 [7]: 18 h
O=C(O)C1CCCN(CCCC=Cc2cccc(N=Nc3ccccc3)c2)C1 (mixture of isomers) |  | 25.1 | t1/2 [7]: 288 h
O=C(O)C1CCCN(CCCC#Cc2ccc(N=Nc3ccccc3)cc2)C1 (mixture of isomers) |  | 25.7 | t1/2 [6]: 163 h
O=C(O)C1CCCN(CCC=Cc2cccc(N=Nc3cccc4ccccc34)c2)C1 (mixture of isomers) |  | 5.89 | t1/2 [7]: 22 h
O=C(O)C1CCCN(CCC#Cc2ccc(N=Nc3cccc4ccccc34)cc2)C1 (mixture of isomers) |  | 0.229 | t1/2 [4]: 3.4 h
O=C(O)[C@@H]1CCCN(CCC#Cc2cccc(N=Nc3ccccc3)c2)C1 (mixture of isomers) |  | 0.417 | Activity [9]: -25.3 pA; Activity [10]: 76%; Activity [11]: 57%; Activity [12]: -1.84 pA; Activity [13]: 60%
O=C(O)[C@@H]1CCCN(CCC#Cc2ccc(N=Nc3ccccc3)cc2)C1 (mixture of isomers) |  | 1.45 | 
O=C(O)[C@@H]1CCCN(CCC#Cc2ccc(N=Nc3cccc4ccccc34)cc2)C1 (mixture of isomers) |  | 0.182 | 
O=C(O)C1CCCN(CCCC=Cc2ccc(N=Nc3cccc4ccccc34)cc2)C1 (mixture of isomers) |  | 6.17 | t1/2 [4]: 1.5 h
O=C(O)C1CCCN(CCCC=Cc2cccc(N=Nc3cccc4ccccc34)c2)C1 (mixture of isomers) |  | 10 | t1/2 [7]: 11 h
O=C(O)C1CCCN(CCC=Cc2ccc(N=Nc3cccc4ccccc34)cc2)C1 (mixture of isomers) |  | 7.41 | t1/2 [4]: 1.2 h
O=C(O)C1CCCN(CCCC#Cc2cccc(N=Nc3cccc4ccccc34)c2)C1 (mixture of isomers) |  | 13.8 | t1/2 [7]: 43.2 h
O=C(O)C1CCCN(CCC=Cc2ccc(N=Nc3ccccc3)cc2)C1 (mixture of isomers) |  | 37.2 | t1/2 [8]: 26.4 h
O=C(O)[C@@H]1CCCN(CCC#Cc2cccc(N=Nc3cccc4ccccc34)c2)C1 (mixture of isomers) |  | 1 | 
O=C(O)C1CCCN(CCC=Cc2cccc(N=Nc3ccccc3)c2)C1 (mixture of isomers) |  | 4.79 | t1/2 [6]: 312 h
